The text below walks through data of paper PMC10694180 (Heliyon, 2023).

The target of series [1] is Hypoxia-inducible factor 1-alpha (HIF-1α) (Mus musculus, UniProt Q61221). In words: Quantitative HIF-1α inhibitory assay. Conditions: ELISA, cell extracts, 50 μM concentration (Fig. 3). It is filed as cell-based. Summed up: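 Mouse HIF-1α quantified with a simple-step ELISA kit run per the manufacturer. Cell lysate concentrates from fresh material were added to wells coated with double-stranded DNA carrying HIF-1α-binding HREs. Bound HIF-1α was detected with a primary mouse anti-HIF-1α antibody and a labelled secondary anti-mouse antibody, and absorbance was read at 450 nm.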
Sequence of Hypoxia-inducible factor 1-alpha (HIF-1α) (Q61221 whole entry): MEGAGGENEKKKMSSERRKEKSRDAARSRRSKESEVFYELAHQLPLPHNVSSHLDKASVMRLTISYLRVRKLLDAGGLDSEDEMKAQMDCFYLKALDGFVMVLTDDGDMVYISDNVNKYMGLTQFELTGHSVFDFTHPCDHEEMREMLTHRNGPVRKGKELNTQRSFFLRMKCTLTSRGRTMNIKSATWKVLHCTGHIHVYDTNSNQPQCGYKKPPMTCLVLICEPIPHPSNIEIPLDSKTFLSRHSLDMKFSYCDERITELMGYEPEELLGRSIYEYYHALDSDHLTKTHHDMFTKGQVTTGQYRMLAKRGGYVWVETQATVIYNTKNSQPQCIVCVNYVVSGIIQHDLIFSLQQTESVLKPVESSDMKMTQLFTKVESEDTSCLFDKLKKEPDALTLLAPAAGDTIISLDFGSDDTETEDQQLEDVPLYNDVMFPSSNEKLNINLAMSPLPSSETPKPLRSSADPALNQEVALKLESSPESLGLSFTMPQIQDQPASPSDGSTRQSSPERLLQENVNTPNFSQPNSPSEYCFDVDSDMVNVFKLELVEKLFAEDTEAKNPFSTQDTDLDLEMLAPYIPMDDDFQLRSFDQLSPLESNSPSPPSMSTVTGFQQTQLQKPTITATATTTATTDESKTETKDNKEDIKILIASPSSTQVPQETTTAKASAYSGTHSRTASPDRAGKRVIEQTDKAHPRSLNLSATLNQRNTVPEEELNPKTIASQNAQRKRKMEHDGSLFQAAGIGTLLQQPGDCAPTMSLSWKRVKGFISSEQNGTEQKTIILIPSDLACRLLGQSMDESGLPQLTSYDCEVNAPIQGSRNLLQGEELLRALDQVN
On the technique in general: ELISA stands for enzyme-linked immunosorbent assay.

The test system of series [2] is hypoxia induced ID8 mouse ovarian epithelial cell line. In words: MTT assay, hypoxia induced ovarian cancer cell line ID8. It is filed as cell-based. The following applies: for IC50: 72 h; for inhibition of cell proliferation: ID8 cells, 50 μM concentration. Summed up:
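Hypoxia-induced mouse ID8 ovarian epithelial cells were seeded in 96-well plates and exposed to test compound or control. MTT was added 72 h after drug addition, and the resuspended formazan was read by absorbance. Growth inhibition (%) = [1 − (A/B)] × 100, where A is treated wells and B is control wells; n = 3.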
For orientation: Tetrazolium dyes change colour on reduction, which living cells bring about.

Series [3] can be described thus: Solubility data of synthesized compounds. It is filed as physicochemical. Conditions: solvents: DMSO, ethanol, ethanolic water.
Setting [4] is: Mus musculus, Epithelial cell, read-out: IC50 (μM), viability of Ovarian cancer cell lines ID8, hypoxia induced ID8, MTT, 72 h, n = 3.
Where [5] appears, read: read-out: IC50 (μM), viability of Ovarian cancer cell lines ID8, hypoxia induced ID8, MTT, n = 3.

“Also recorded” adds a separate entry of the source. Where two headings read alike, the source gives them in different places.

As a reminder, the IC50 is the concentration that gives 50% inhibition. Turning to `COc1cccc(NCC(=O)N2CCOCC2)c1` [Compound 1d, 2-[(3-methoxyphenyl)amino]-1-(morpholin-4-yl) ethanone], in series [1], the “inhibition of HIF-1α” value is listed as “lesser inhibition”. Besides, in series [2] (setting [4]), the concentration for half-maximal inhibition (IC50) is 25.3 ± 0.82 µM.
Consider `COc1ccccc1NCC(=O)N1CCOCC1` [Compound 1f, 2-[(2-methoxyphenyl)amino]-1-(morpholin-4-yl) ethanone], for which, in series [2] (setting [4]), the IC50 came out at 158.4 ± 0.66 µM.
Consider `O=C(CNCc1ccccc1)N1CCOCC1` [Compound 1n, 2-(benzylamino)-1-(morpholin-4-yl) ethanone], for which, in series [3], the solubility result was “only soluble in DMSO”. Also, the IC50 in series [2] (setting [4]) worked out at 47.9 ± 0.75 µM.
In the case of `N.N.[Cl][Pt][Cl]` [Cisplatin, reference compound], the “inhibition of cell proliferation” value in series [2] is listed as 60%. For the same compound, the IC50 in series [2] (setting [5]) is 8.5 ± 0.23 µM; in series [2] (read-out: IC50 (μM), viability of Ovarian cancer cell lines ID8, hypoxia induced ID8, MTT, n = 3, listed as cisplatin) it was 8.5 µM.
With `O=C(COc1ccccc1)N1CCOCC1` [Compound 1g, 1-(morpholin-4-yl)-2-phenoxyethanone], the solubility result in series [3] is reported as “only soluble in DMSO”. Besides, in series [2] (setting [4]), the IC50 was 146.1 ± 0.56 µM.
`O=C(CNCc1ccc(F)cc1)N1CCOCC1` [Compound 1k, 2-[(4-fluorobenzyl)amino]-1-(morpholin-4-yl) ethanone]: the IC50 in series [2] (setting [4]) was 64.2 ± 0.88 µM.
On the same count and under the same terms, with `O=C(CN1CCCC1)N1CCOCC1` [Compound 1b, 1-(morpholin-4-yl)-2-(pyrrolidin-1-yl) ethanone] the figure was 14.8 ± 0.7 µM; with `COc1ccc(NCC(=O)N2CCOCC2)cc1` [Compound 1e, 2-[(4-methoxyphenyl)amino]-1-(morpholin-4-yl)ethanone], 26.4 ± 0.72 µM.
Turning to `O=C(CNCc1ccc(Cl)cc1)N1CCOCC1` [Compound 1j, 2-[(4-chlorobenzyl)amino]-1-(morpholin-4-yl) ethanone], in series [3], the solubility result is recorded as “only soluble in DMSO”. The IC50 in series [2] (setting [4]) worked out at 21.49 ± 0.11 µM.
Take `Cc1ccc(C(C)C)c(OCC(=O)N2CCOCC2)c1` [Compound 1i, 2-[5-methyl-2-(propan-2-yl)phenoxy]-1-(morpholin-4-yl) ethanone]: the “inhibition of HIF-1α” value in series [1] is given as “significant inhibitory effects; also recorded: optimal activity; also recorded: good inhibition”. Further, the “inhibition of cell proliferation” value in series [2] is given as “maximum inhibition”. In series [2] (setting [4]), the concentration for half-maximal inhibition (IC50) came to 11.2 ± 0.22 µM.
For `O=C(CNc1nnc(-c2ccccc2)o1)N1CCOCC1` [Compound 1l, 1-(morpholin-4-yl)-2-[(5-phenyl-1,3,4-oxadiazol-2-yl)amino] ethanone], the IC50 stood at 15.6 µM in series [2] (setting [4]) and 15.6 ± 0.77 µM in series [2] (setting [5]). In addition, the inhibition at 50 µM in series [2] (Mus musculus, ID8, read-out: inhibition of cell proliferation) came to 60%.
Take `O=C(CN1CCOCC1)N1CCOCC1` [Compound 1a, 1,2-di (morpholin-4-yl) ethanone]: the IC50 in series [2] (setting [4]) was 23.9 ± 0.61 µM.
In the case of `O=C(CNc1ccccn1)N1CCOCC1` [Compound 1c, 1-(morpholin-4-yl)-2-(pyridin-2-ylamino) ethanone], the “inhibition of HIF-1α” value in series [1] is listed as “significant inhibitory effects; also recorded: optimal activity; also recorded: promising activities”. The IC50 in series [2] (setting [4]) was determined as 15.7 ± 0.64 µM.
In the case of `O=C(CSc1nc2ccccc2s1)N1CCOCC1` [Compound 1m, 2-(1,3-benzothiazol-2-ylsulfanyl)-1-(morpholin-4-yl) ethanone], the IC50 in series [2] (setting [4]) worked out at 32.4 ± 0.67 µM.
Take `O=C(CNc1ccc(F)cc1)N1CCOCC1` [Compound 1h, 2-[(4-fluorophenyl)amino]-1-(morpholin-4-yl) ethanone]: the “inhibition of HIF-1α” value in series [1] is “significant inhibitory effects; also recorded: optimal activity; also recorded: good inhibition”. For the same compound, the “inhibition of cell proliferation” value in series [2] is listed as “maximum inhibition”. The IC50 in series [2] (setting [4]) worked out at 9.4 µM; in series [2] (setting [5]) it was 9.41 ± 0.73 µM.
